Experimental findings from ChEMBL document CHEMBL4622930, “Synthesis and biological evaluation of novel isothiazoloquinoline quinone analogues” (Bioorg Med Chem Lett, 2020) are described below.

The term IC50 denotes the concentration that gives 50% inhibition.

One experiment concerns HT-29. Briefly: Antiproliferative activity against human HT-29 cells assessed as reduction in cell viability measured after 48 hrs MTT assay. Type of experiment: functional, cell-based. Particulars: HT-29, 48 h. Summed up: (§1)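 Cells (MDA-MB-231, MCF-7, MCF-10A, HT-29, A549) exposed to compounds for 48 h, then viability read by MTT. IC50 is the concentration giving 50% inhibition of viability. Means ± SD of three independent experiments.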
(In general: Tetrazolium dyes change colour on reduction, which living cells bring about.)
For `COc1ccc(-c2nsc3c2C(=O)c2ccccc2C3=O)cc1`, the IC50 amounted to 36800 nM.
On the same count and under the same terms, for `COc1ccc(-c2nsc3c2C(=O)c2cccnc2C3=O)cc1` the value was 40000 nM.
On to `COc1ccc(-c2nsc3c2C(=O)c2cccc(OC)c2C3=O)cc1`, for which the IC50 was greater than 40000 nM.
`O=C1c2ncccc2C(=O)c2c(-c3ccccc3)nsc21`: the IC50 is 1200 nM.
As for `Cc1nsc2c1C(=O)c1cccnc1C2=O`, the IC50 came out at 3030 nM.
For `O=C1c2cccnc2C(=O)c2c(-c3ccccc3)nsc21`, the IC50 worked out at 2030 nM.
Turning to `COc1ccc(-c2nsc3c2C(=O)c2cccc(O)c2C3=O)cc1`, the IC50 amounted to 3880 nM.
Still for that read-out and setting: for `CCc1nsc2c1C(=O)c1cccnc1C2=O` the value was 2060 nM; for `CCc1nsc2c1C(=O)c1ncccc1C2=O`, 910 nM; for `CCc1nsc2c1C(=O)c1ccccc1C2=O`, 2920 nM.

The next experiment concerns MCF-10A. Nature of the experiment: Cytotoxicity against human MCF10A cells assessed as reduction in cell viability measured after 48 hrs MTT assay. The experiment is classed as cell-based.
Details: not given
Summed up: as §1
As to `COc1ccc(-c2nsc3c2C(=O)c2ccccc2C3=O)cc1`, the IC50 amounted to 29300 nM.
As for `COc1ccc(-c2nsc3c2C(=O)c2cccnc2C3=O)cc1`, the IC50 turned out to be 1960 nM.
As for `COc1ccc(-c2nsc3c2C(=O)c2cccc(OC)c2C3=O)cc1`, the IC50 is greater than 40000 nM.
Take `O=C1c2ncccc2C(=O)c2c(-c3ccccc3)nsc21`: the IC50 was 880 nM.
With `Cc1nsc2c1C(=O)c1cccnc1C2=O`, the IC50 is 880 nM.
With `O=C1c2cccnc2C(=O)c2c(-c3ccccc3)nsc21`, the IC50 was determined as 170 nM.
Still for that read-out and setting: the figure for `COc1ccc(-c2nsc3c2C(=O)c2cccc(O)c2C3=O)cc1` is 1510 nM; for `CCc1nsc2c1C(=O)c1cccnc1C2=O` it is 590 nM.
For `CCc1nsc2c1C(=O)c1ncccc1C2=O`, the IC50 worked out at 170 nM.
Take `CCc1nsc2c1C(=O)c1ccccc1C2=O`: the IC50 was determined as 1130 nM.

Another experiment has as its system MDA-MB-231. Nature of the experiment: Antiproliferative activity against human MDA-MB-231 cells assessed as reduction in cell viability measured after 48 hrs MTT assay. Type of experiment: functional, cell-based. As to conditions: MDA-MB-231, 48 h. The method in brief: as §1
With `COc1ccc(-c2nsc3c2C(=O)c2ccccc2C3=O)cc1`, the IC50 is 35200 nM.
Still for that read-out and setting: for `COc1ccc(-c2nsc3c2C(=O)c2cccnc2C3=O)cc1` the value was 730 nM.
On to `COc1ccc(-c2nsc3c2C(=O)c2cccc(OC)c2C3=O)cc1`, for which the IC50 is greater than 40000 nM.
For `O=C1c2ncccc2C(=O)c2c(-c3ccccc3)nsc21`, the IC50 was found to be 400 nM.
On the same count and under the same terms, the figure for `Cc1nsc2c1C(=O)c1cccnc1C2=O` is 230 nM; for `O=C1c2cccnc2C(=O)c2c(-c3ccccc3)nsc21` it is 660 nM; for `COc1ccc(-c2nsc3c2C(=O)c2cccc(O)c2C3=O)cc1` it is 1460 nM.
Consider `CCc1nsc2c1C(=O)c1cccnc1C2=O`, for which the IC50 worked out at 340 nM.
Regarding `CCc1nsc2c1C(=O)c1ncccc1C2=O`, the IC50 came out at 1530 nM.
For `CCc1nsc2c1C(=O)c1ccccc1C2=O`, the IC50 is 2590 nM.

Another experiment deals with A549. Briefly: Antiproliferative activity against human A549 cells assessed as reduction in cell viability measured after 48 hrs MTT assay. Particulars: A549, 48 h. The experiment is classed as functional, cell-based. Summed up:
as §1
With `COc1ccc(-c2nsc3c2C(=O)c2ccccc2C3=O)cc1`, the IC50 was greater than 40000 nM.
In the case of `COc1ccc(-c2nsc3c2C(=O)c2cccnc2C3=O)cc1`, the IC50 turned out to be 2770 nM.
For `COc1ccc(-c2nsc3c2C(=O)c2cccc(OC)c2C3=O)cc1`, the IC50 was greater than 40000 nM.
On the same count and under the same terms, the figure for `O=C1c2ncccc2C(=O)c2c(-c3ccccc3)nsc21` is 810 nM; for `Cc1nsc2c1C(=O)c1cccnc1C2=O` it is 1690 nM; for `O=C1c2cccnc2C(=O)c2c(-c3ccccc3)nsc21` it is 1350 nM.
The same measure, in the same setting: the figure for `COc1ccc(-c2nsc3c2C(=O)c2cccc(O)c2C3=O)cc1` is 4800 nM; for `CCc1nsc2c1C(=O)c1cccnc1C2=O` it is 1510 nM.
`CCc1nsc2c1C(=O)c1ncccc1C2=O`: the IC50 came out at 1380 nM.
For `CCc1nsc2c1C(=O)c1ccccc1C2=O`, the IC50 came out at 700 nM.

In the next experiment the target is NAD(P)H dehydrogenase [quinone] 1 (Homo sapiens) (UniProt P15559). Briefly: Substrate activity at human NQO1 assessed as amount of NADH oxidation assessed per umol NQO1.
Chain of NAD(P)H dehydrogenase [quinone] 1 (Homo sapiens) (P15559 whole entry): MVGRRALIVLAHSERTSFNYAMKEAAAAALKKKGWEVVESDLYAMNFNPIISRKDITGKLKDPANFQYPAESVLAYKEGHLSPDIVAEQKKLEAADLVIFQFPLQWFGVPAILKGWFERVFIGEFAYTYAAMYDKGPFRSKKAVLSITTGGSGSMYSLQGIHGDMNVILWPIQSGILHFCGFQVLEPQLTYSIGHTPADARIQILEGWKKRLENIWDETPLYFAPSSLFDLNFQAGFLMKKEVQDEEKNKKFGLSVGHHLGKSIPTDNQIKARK
Details: not given
The method in brief: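 Quinones at 20 μM coincubated with NADH with and without human NQO1. Rate of NADH oxidation measured.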
Regarding `COc1ccc(-c2nsc3c2C(=O)c2ccccc2C3=O)cc1`, the Activity was determined as 7.29 µmol/min.
Regarding `COc1ccc(-c2nsc3c2C(=O)c2cccnc2C3=O)cc1`, the Activity is 209 µmol/min.
For the compound `COc1ccc(-c2nsc3c2C(=O)c2cccc(OC)c2C3=O)cc1`, the Activity stood at 18 µmol/min.
Consider `O=C1c2ncccc2C(=O)c2c(-c3ccccc3)nsc21`, for which the Activity amounted to 174 µmol/min.
As to `Cc1nsc2c1C(=O)c1cccnc1C2=O`, the Activity turned out to be 180 µmol/min.
On the same count and under the same terms, the figure for `O=C1c2cccnc2C(=O)c2c(-c3ccccc3)nsc21` is 175 µmol/min; for `COc1ccc(-c2nsc3c2C(=O)c2cccc(O)c2C3=O)cc1` it is 38.9 µmol/min.
Same read-out and setting: the figure for `CCc1nsc2c1C(=O)c1cccnc1C2=O` is 28.4 µmol/min; for `CCc1nsc2c1C(=O)c1ncccc1C2=O` it is 91.8 µmol/min; for `CCc1nsc2c1C(=O)c1ccccc1C2=O` it is 122 µmol/min.

The subject of another experiment is MCF7. Briefly: Antiproliferative activity against human MCF7 cells assessed as reduction in cell viability measured after 48 hrs MTT assay. The experiment is classed as functional, cell-based. Particulars: MCF7, 48 h. The method in brief: as §1
As to `COc1ccc(-c2nsc3c2C(=O)c2ccccc2C3=O)cc1`, the IC50 was determined as 37500 nM.
In the case of `COc1ccc(-c2nsc3c2C(=O)c2cccnc2C3=O)cc1`, the IC50 was determined as 1820 nM.
On the same count and under the same terms, the figure for `COc1ccc(-c2nsc3c2C(=O)c2cccc(OC)c2C3=O)cc1` is greater than 40000 nM.
On the same count and under the same terms, for `O=C1c2ncccc2C(=O)c2c(-c3ccccc3)nsc21` the value was 260 nM; for `Cc1nsc2c1C(=O)c1cccnc1C2=O`, 640 nM; for `O=C1c2cccnc2C(=O)c2c(-c3ccccc3)nsc21`, 460 nM.
Still for that read-out and setting: for `COc1ccc(-c2nsc3c2C(=O)c2cccc(O)c2C3=O)cc1` the value was 1410 nM; for `CCc1nsc2c1C(=O)c1cccnc1C2=O`, 1110 nM.
Take `CCc1nsc2c1C(=O)c1ncccc1C2=O`: the IC50 came out at 360 nM.
Regarding `CCc1nsc2c1C(=O)c1ccccc1C2=O`, the IC50 was 2340 nM.
